Experimental data published in ChEMBL document CHEMBL1141851, “Two bioactive pentacyclic triterpene esters from the root bark of Hibiscus syriacus” (J Nat Prod, 1999).
≈ marks a conversion by molar mass, not a printed value.

Legend:
Liver microsomes = assay: Antioxidant activity in rat liver microsomes assessed as inhibition of lipid peroxidation by TBARS assay; type: functional, Microsome
Method in brief: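 Rat liver microsomal suspension ([…]) mixed with 0.2 mM ascorbic acid. Peroxidation was started by adding 100 µM FeSO4·7H2O. Thiobarbituric acid reactive products were read at 532 nm to measure inhibition of lipid peroxidation. The method was adapted with minor modification from an earlier one.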

UACC-62 = assay: Cytotoxicity against human UACC-62 cells; type: functional; settings: read-out: ED50 (the source's name)
MCF7 = assay: Cytotoxicity against human MCF7 cells; type: functional; settings: read-out: ED50 (the source's name)
NCI-H23 = assay: Cytotoxicity against human NCI-H23 cells; type: functional; settings: read-out: ED50 (the source's name)
ACHN = assay: Cytotoxicity against human ACHN cells; type: functional; settings: read-out: ED50 (the source's name)
UO-31 = assay: Cytotoxicity against human UO-31 cells; type: functional; settings: read-out: ED50 (the source's name)
PC-3 = assay: Cytotoxicity against human PC-3 cells; type: functional; settings: read-out: ED50 (the source's name)
SW-620 = assay: Cytotoxicity against human SW620 cells; type: functional; settings: read-out: ED50 (the source's name)
HCT-15 = assay: Cytotoxicity against human HCT-15 cells; type: functional; settings: read-out: ED50 (the source's name)
SF-539 = assay: Cytotoxicity against human SF-539 cells; type: functional; settings: read-out: ED50 (the source's name)

Molecule | IC50 (Liver microsomes) [µg/mL] | EC50 (UACC-62) [µg/mL] | EC50 (MCF7) [µg/mL] | EC50 (NCI-H23) [µg/mL] | EC50 (ACHN) [µg/mL] | EC50 (UO-31) [µg/mL] | EC50 (PC-3) [µg/mL] | EC50 (SW-620) [µg/mL] | EC50 (HCT-15) [µg/mL] | EC50 (SF-539) [µg/mL]
CC1(C)CC[C@]2(CO)CC[C@]3(C)C(=CC[C@@H]4[C@@]5(C)CC[C@H](O)[C@@](C)(COC(=O)/C=C/c6ccc(O)c(O)c6)[C@@H]5CC[C@]43C)[C@@H]2C1 | 2.3 (≈ 3.7 µM) | 3.9 (≈ 6.28 µM) | 2.2 (≈ 3.54 µM) | 2.8 (≈ 4.51 µM) | 1.2 (≈ 1.93 µM) | 2 (≈ 3.22 µM) | 1.6 (≈ 2.58 µM) | 1.1 (≈ 1.77 µM) | 0.8 (≈ 1.29 µM) | 1.4 (≈ 2.25 µM)
VITAMIN E | 1.6 |  |  |  |  |  |  |  |  | 
COc1cccc2c1C(=O)c1c(O)c3c(c(O)c1C2=O)C[C@@](O)(C(=O)CO)C[C@@H]3O[C@H]1C[C@H](N)[C@H](O)[C@H](C)O1 [DOXORUBICIN] |  | 0.2 (≈ 0.368 µM) | 0.1 (≈ 0.184 µM) | 0.1 (≈ 0.184 µM) | 0.3 (≈ 0.552 µM) |  | 0.4 (≈ 0.736 µM) | 0.1 (≈ 0.184 µM) | 0.6 (≈ 1.1 µM) | 0.2 (≈ 0.368 µM)
CC1(C)CC[C@]2(CO)CC[C@]3(C)C(=CC[C@@H]4[C@@]5(C)CC[C@H](OC(=O)/C=C/c6ccc(O)c(O)c6)[C@@](C)(CO)[C@@H]5CC[C@]43C)[C@@H]2C1 | 1.1 (≈ 1.77 µM) | 2.3 (≈ 3.7 µM) | 1.8 (≈ 2.9 µM) | 1.7 (≈ 2.74 µM) | 2.1 (≈ 3.38 µM) | 1.7 (≈ 2.74 µM) | 2.2 (≈ 3.54 µM) | 1 (≈ 1.61 µM) | 1.3 (≈ 2.09 µM) | 2 (≈ 3.22 µM)
